The source of these data is ChEMBL document CHEMBL4732104, “Discovery of bardoxolone derivatives as novel orally active necroptosis inhibitors” (Eur J Med Chem, 2021).

Series [1] relates to HT-29. Description: Anti-necroptotic activity in human HT-29 cells assessed as inhibition of TNFalpha/SM-164/Z-VAD-fmk (TSZ)-induced necroptosis by measuring cell viability at 10 uM preincubated for 30 mins followed by TSZ stimulation and measured after 16 hrs by celltiter-glo luminescent cell viability assay relative to control. In kind it is functional. The conditions noted are these: time 16.5 hrs. In outline: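 HT-29 cells in DMEM with 10% FBS, 37 °C, 5% CO2. Compound pretreatment 30 min, then TNF-α 20 ng/mL, Smac mimetic and z-VAD-fmk 20 μM for 16 h. Viability by CellTiter-Glo luminescence, normalised to untreated control cells.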

A further series has as its system Rattus norvegicus. Description: Neuroprotective activity in middle cerebral artery occlusion-induced Sprague-Dawley rat model of ischemia-reperfusion injury assessed as reduction in cerebral infarct volume at 1 mg/kg by TTC staining based microscopic analysis relative to control. Format: functional. Further details: scale not given: the % may be the effect or the level left.

Series [2] concerns HT-29. Nature of the series: Anti-necroptotic activity in human HT-29 cells assessed as inhibition of TNFalpha/SM-164/Z-VAD-fmk (TSZ)-induced necroptosis by measuring increase in cell viability at 10 uM measured after 12 hrs by celltiter-glo luminescent cell viability assay. Format: functional, cell-based. An outline of the steps:
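HT-29 cells in DMEM with 10% FBS at 37 °C, 5% CO2. Test agents at 10 μM, then TSZ stimulation for 12 h. Viability read by CellTiter-Glo luminescence.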
A general note: ATP-based viability assays read luminescence as a measure of living cells.

The test system of another series is L929. Nature of the series: Anti-necroptotic activity in mouse L929 cells assessed as inhibition of TNFalpha/Z-VAD-fmk (TZ)-induced necroptosis by measuring increase in cell viability measured after 12 hrs by celltiter-glo luminescent cell viability assay. Format: functional, cell-based. The following applies: L929, 12 h. In outline:
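Mouse L929 fibroblasts pretreated with test agent, then mouse TNF-α (20 ng/mL) plus z-VAD-fmk (20 μM). Incubation stated as 4 h in table footnote and 12 h in figure legend. CellTiter-Glo viability. EC50 ± SD from at least three independent repeats.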

The test system of series [3] is HT-29. Description: Anti-necroptotic activity in human HT-29 cells assessed as inhibition of TNFalpha/SM-164/Z-VAD-fmk (TSZ)-induced necroptosis by measuring increase in cell viability measured after 12 hrs by celltiter-glo luminescent cell viability assay. In kind it is functional, cell-based. The following applies: for EC50: HT-29, 12 h. An outline of the steps:
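HT-29 cells pretreated with test agent across a concentration range, then TNF-α (20 ng/mL), Smac mimetic (10 nM) and z-VAD-fmk (20 μM) for 12–16 h. CellTiter-Glo viability. EC50 ± SD from at least three independent experiments.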

The subject of series [4] is HT-29. Description: Anti-necroptotic activity in human HT-29 cells assessed as inhibition of TNFalpha/SM-164/Z-VAD-fmk (TSZ)-induced necroptosis by measuring reduction in cell swelling at 5 uM preincubated for 30 mins followed by TSZ stimulation and measured after 12 hrs by phase contrast microscopic analysis. Format: functional, cell-based. The following applies: time 12.5 hrs. In outline: (§1)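 HT-29 cells pretreated with DMSO or compound, then stimulated with TNF-α, Smac mimetic and z-VAD-fmk for 12 h. Necrotic morphology (swelling, membrane rupture) viewed by phase contrast microscopy at 200×.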

Series [5] has as its system HT-29. Nature of the series: Cytotoxicity against human HT-29 cells assessed as reduction in cell viability at 10 uM by MTT assay. Format: cell-based. The following applies: ht-29, 10 µM. In general terms: Tetrazolium dyes change colour on reduction, which living cells bring about.
The test system of series [6] is HT-29. Nature of the series: Anti-necroptotic activity in human HT-29 cells assessed as inhibition of TNFalpha/SM-164/Z-VAD-fmk (TSZ)-induced necroptosis by measuring reduction in plasma membrane rupture at 5 uM preincubated for 30 mins followed by TSZ stimulation and measured after 12 hrs by phase contrast microscopic analysis. The following applies: time 12.5 hrs. Format: functional, cell-based. An outline of the steps: as §1

Series [7] relates to HT-29. Nature of the series: Anti-necroptotic activity in human HT-29 cells assessed as inhibition of TNFalpha/cycloheximide/Z-VAD-fmk (TCZ)-induced necroptosis by measuring increase in cell viability measured after 16 hrs by celltiter-glo luminescent cell viability assay. In kind it is functional, cell-based.
Series [8] concerns HT-29. Description: Protection against TNFalpha/cycloheximide (TC)-induced apoptosis in human HT-29 cells assessed as increase in cell viability at 0.08 to 10 uM measured after 24 hrs by celltiter-glo luminescent cell viability assay. In kind it is functional, cell-based. The following applies: dose 0.08-10 µM. An outline of the steps: (§2)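 HT-29 apoptosis induced by TNF-α 20 ng/mL plus Smac mimetic (20 h), or by TNF-α plus cycloheximide (24 h), with graded compound concentrations. Viability read by CellTiter-Glo luminescence; means ± S.D. of three independent experiments.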

For series [9], the system named is HT-29. Description: Protection against TNFalpha/SM-164 (TS)-induced apoptosis in human HT-29 cells assessed as increase in cell viability at 0.08 to 10 uM measured after 20 hrs by celltiter-glo luminescent cell viability assay. Format: functional, cell-based. The following applies: dose 0.08-10 µM. In outline:
as §2

Activity calls are given as the source filed them. No cut-off for these calls is given here.

`Cc1ccc(Nc2nccc(N(C)c3ccc4c(C)n(C)nc4c3)n2)cc1S(N)(=O)=O` [PAZOPANIB]: the Activity in the series with HT-29 [1] is reported as more than 80%.
For `COCCOC(=O)C1=C(C)NC(C)=C(C(=O)OC(C)C)C1c1cccc([N+](=O)[O-])c1` (stereo not drawn) [NIMODIPINE], the Activity in the series on Rattus norvegicus was 26.8%.
With `COC(=O)/C=C/C(=O)OC`, in the series with HT-29 [2], the inhibition result was “inactive”.
As to `CCNC(=O)[C@]12CCC(C)(C)C[C@H]1[C@H]1C(=O)C=C3[C@@]4(C)C=C(C#N)C(=O)C(C)(C)[C@@H]4CC[C@@]3(C)[C@]1(C)CC2`, the EC50 with L929 stood at 4150 nM; in the series on HT-29 [3] it was 1380 nM.
For the compound `CC1(C)CC[C@]2(C(=O)O)[C@H](O)C[C@]3(C)C(=CC[C@@H]4[C@@]5(C)CC[C@H](O)C(C)(C)[C@@H]5CC[C@]43C)[C@@H]2C1`, the 50% effective concentration (EC50) in the series on HT-29 [3] was more than 10000 nM.
With `COC(=O)[C@]12CCC(C)(C)C[C@H]1[C@H]1C(=O)C=C3[C@@]4(C)C=C(C#N)C(=O)C(C)(C)[C@@H]4CC[C@@]3(C)[C@]1(C)CC2` [BARDOXOLONE METHYL], the 50% effective concentration (EC50) was more than 10000 nM in the series on L929 and 4340 nM in the series on HT-29 [3].
For the compound `CC1(C)CC[C@]2(C(=O)n3ccnc3)CC[C@]3(C)[C@H](C(=O)C=C4[C@@]5(C)C=C(C#N)C(=O)C(C)(C)[C@@H]5CC[C@]43C)[C@@H]2C1`, the EC50 was 1460 nM in the series on L929 and 2100 nM in the series on HT-29 [3].
In the case of `CC1(C)CC[C@]2(C(=O)n3cnc(-c4ccccn4)c3)CC[C@]3(C)[C@H](C(=O)C=C4[C@@]5(C)C=C(C#N)C(=O)C(C)(C)[C@@H]5CC[C@]43C)[C@@H]2C1`, the EC50 turned out to be 610 nM in the series with L929 and 290 nM with HT-29 [3].
On to `CC(C)c1cc(C(=O)N2Cc3ccc(CN4CCN(C)CC4)cc3C2)c(O)cc1O`, for which the inhibition result in the series on HT-29 [2] is “Active”.
As to `C=CCNC1=C2C[C@@H](C)C[C@H](OC)[C@H](O)[C@@H](C)/C=C(\C)[C@H](OC(N)=O)[C@@H](OC)/C=C\C=C(/C)C(=O)NC(=CC1=O)C2=O`, the inhibition entry in the series with HT-29 [2] is “Active”.
With `COC(=O)[C@@]12OC[C@]34[C@H]([C@@H](O)[C@@H]1O)[C@@]1(C)CC(=O)C(O)=C(C)[C@@H]1C[C@H]3OC(=O)[C@H](OC(=O)C=C(C)C)[C@@H]24`, the inhibition result in the series with HT-29 [2] was “inactive”.
Turning to `CC1(C)CC[C@]2(C(=O)NC3CCCCC3)CC[C@]3(C)[C@H](C(=O)C=C4[C@@]5(C)C=C(C#N)C(=O)C(C)(C)[C@@H]5CC[C@]43C)[C@@H]2C1`, the EC50 with L929 is more than 10000 nM; in the series with HT-29 [3], 1300 nM.
For the compound `CC1(C)CC[C@]2(C(=O)N[C@@H]3CCCc4ccccc43)CC[C@]3(C)[C@H](C(=O)C=C4[C@@]5(C)C=C(C#N)C(=O)C(C)(C)[C@@H]5CC[C@]43C)[C@@H]2C1`, the values for the EC50 with L929 and in the series with HT-29 [3] were 820 nM and 1910 nM, respectively.
Regarding `CC1(C)CC[C@]2(NC(=O)C(C)(F)F)CC[C@]3(C)[C@H](C(=O)C=C4[C@@]5(C)C=C(C#N)C(=O)C(C)(C)[C@@H]5CC[C@]43C)[C@@H]2C1` [OMAVELOXOLONE], the results for the EC50 in the series with L929 and with HT-29 [3] were 5250 nM and 1410 nM, respectively.
In the case of `CC1(C)CC[C@]2(C(=O)NCc3ccccc3)CC[C@]3(C)[C@H](C(=O)C=C4[C@@]5(C)C=C(C#N)C(=O)C(C)(C)[C@@H]5CC[C@]43C)[C@@H]2C1`, the EC50 in the series with L929 is 1030 nM; with HT-29 [3] it was 1630 nM.
For `CC1(C)CC[C@]2(C(=O)O)CC[C@]3(C)C(=CC[C@@H]4[C@@]5(C)CC[C@H](O)C(C)(C)[C@@H]5CC[C@]43C)[C@@H]2C1` [OLEANOLIC_ACID], the EC50 in the series on HT-29 [3] is more than 10000 nM.
For the compound `CC1(C)CC[C@]2(C(=O)NCCNC(=O)OC(C)(C)C)CC[C@]3(C)[C@H](C(=O)C=C4[C@@]5(C)C=C(C#N)C(=O)C(C)(C)[C@@H]5CC[C@]43C)[C@@H]2C1`, the EC50 with L929 was 1480 nM; in the series on HT-29 [3], 2810 nM.
For the compound `CC1(C)CC[C@]2(C(=O)O)CC[C@]3(C)[C@H](C(=O)C=C4[C@@]5(C)C=C(C#N)C(=O)C(C)(C)[C@@H]5CC[C@]43C)[C@@H]2C1` [BARDOXOLONE], the values for the EC50 with L929 and with HT-29 [3] were more than 10000 nM and 1300 nM, respectively. Further, the result in the series with HT-29 [4] and with HT-29 [6] was Active. The Activity in the series with HT-29 [1] is reported as more than 100%; in the series on HT-29 [5], “Toxic”. The inhibition result in the series on HT-29 [3] and in the series on HT-29 [7] was “Dose-dependent effect” throughout. Further, the outcome in the series on HT-29 [8] and in the series with HT-29 [9] was inactive.
Turning to `CC1(C)CC[C@]2(C(=O)N[C@H]3CCCc4ccccc43)CC[C@]3(C)[C@H](C(=O)C=C4[C@@]5(C)C=C(C#N)C(=O)C(C)(C)[C@@H]5CC[C@]43C)[C@@H]2C1`, the concentration for a half-maximal effect (EC50) came out at 620 nM in the series on L929 and 1810 nM in the series with HT-29 [3].

Broadly, the EC50 is the concentration at which the effect is half-maximal.
